Measured values taken from PubChem BioAssay.
Active and inactive are the calls of the source.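 Rule for the calls: active = calcium signal ratio cut to more than 3 SD under the fully stimulated control mean yet still positive, in both repeats and the primary screen; inactive = the rest.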

biological target: Short transient receptor potential channel 4 (Mus musculus) (UniProt Q9QUQ5); experiment: blockers of DAMGO-evoked TRPC4 calcium flux – cell-based, second round, Fluo4, HEK293 TRPC4beta/mu-opioid, 1 µM, confirmation (AID 2637); conditions: at 1 µM; active compounds read high;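 for inhibition: percent of integrated ratio relative to wells lacking test compound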
In short: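 Doses: 1 µM single point / Material: HEK293 cells with TRPC4beta plus mu-opioid receptor / Control set: DAMGO ECmax control wells and wells without test compound / Schedule: dye loading 45 min room temperature, compound pre-incubation 110 s / Measured by: kinetic Fluo4 Ca2+ fluorescence reading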

Sequence of Short transient receptor potential channel 4 (Mus musculus) (Q9QUQ5 whole entry, looked up): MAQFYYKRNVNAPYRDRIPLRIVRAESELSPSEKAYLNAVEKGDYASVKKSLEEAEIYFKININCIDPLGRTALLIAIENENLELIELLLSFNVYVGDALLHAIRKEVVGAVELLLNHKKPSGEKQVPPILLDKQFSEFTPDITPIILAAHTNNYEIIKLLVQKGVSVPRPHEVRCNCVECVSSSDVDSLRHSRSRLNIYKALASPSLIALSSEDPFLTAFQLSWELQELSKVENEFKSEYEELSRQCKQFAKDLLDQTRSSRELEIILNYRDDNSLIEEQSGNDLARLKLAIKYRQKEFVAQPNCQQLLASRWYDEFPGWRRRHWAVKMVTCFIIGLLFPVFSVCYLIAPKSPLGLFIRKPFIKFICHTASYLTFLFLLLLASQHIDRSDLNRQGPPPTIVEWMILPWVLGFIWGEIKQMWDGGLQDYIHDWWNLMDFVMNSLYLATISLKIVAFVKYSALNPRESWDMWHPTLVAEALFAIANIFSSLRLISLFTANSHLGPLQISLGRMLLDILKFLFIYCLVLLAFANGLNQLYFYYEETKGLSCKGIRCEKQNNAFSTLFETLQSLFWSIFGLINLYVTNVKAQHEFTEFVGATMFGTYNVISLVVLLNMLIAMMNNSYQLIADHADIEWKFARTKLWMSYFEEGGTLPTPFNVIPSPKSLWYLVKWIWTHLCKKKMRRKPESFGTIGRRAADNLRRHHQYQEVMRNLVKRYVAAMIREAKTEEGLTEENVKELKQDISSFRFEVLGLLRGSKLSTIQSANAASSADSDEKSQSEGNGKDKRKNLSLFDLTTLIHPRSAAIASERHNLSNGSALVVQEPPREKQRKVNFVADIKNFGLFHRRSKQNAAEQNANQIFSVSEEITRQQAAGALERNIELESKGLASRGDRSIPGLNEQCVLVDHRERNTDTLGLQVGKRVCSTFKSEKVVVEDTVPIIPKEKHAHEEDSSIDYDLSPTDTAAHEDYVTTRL

Q: Which outcome does the source give for `Cc1ccsc1C(=O)C1CCCN(Cc2ccccc2O)C1` (stereo not drawn) here?
A: Its outcome is “inactive”.

Q: How did the outcome turn out when `COc1ccc(C[C@@H]2c3cc(O)c(OC)cc3CCN2C)cc1O` was run?
A: Its outcome is “inactive”.

Q: For `CCC1=Nc2cc(C(=O)N3CCC4(CC3)OCCO4)ccc2Sc2ccc(C)cc21`, which outcome is on record?
A: The outcome was “inactive”.

Q: With `Cc1ccc(CN2C3CCCC2CC(NC(=S)NCc2ccccc2)C3)cc1` (stereo not drawn) as the molecule, how does the outcome read?
A: Its outcome is “inactive”.

Q: With `COc1ccc(Br)cc1CN1CCN(C(=O)Cc2ccccc2)CC1` as the molecule, how does the outcome read?
A: Its outcome is “inactive”.

Q: `CC(C)CN(CC(C)C)c1ccc(C=C2C(=O)NC(=S)NC2=O)cc1[N+](=O)[O-]` was tested. Which inhibition did it give?
A: The inhibition was 52% (active).

Q: For `CCOC(=O)C1(CCc2ccccc2)CCN(Cc2cccc3c2OCO3)CC1`, which outcome is on record?
A: Its outcome is “inactive”.

Q: How did the outcome turn out when `COc1ccc(CN2CCCC(C(=O)c3sccc3C)C2)cc1O` (stereo not drawn) was run?
A: The outcome was “inactive”.

Q: With `CCN1CCN(Cc2cc(Br)ccc2O)CC1` as the molecule, how does the outcome read?
A: The outcome was “inactive”.

Q: With `CCN(CC)c1ccc([N+](=O)[O-])c2cccnc12` as the molecule, how does the outcome read?
A: Its outcome is “inactive”.

Q: For `CN(CCOc1ccc(C=C2C(=O)NC(=O)NC2=O)cc1)c1ccccn1`, which outcome is on record?
A: Its outcome is “inactive”.

Q: Which outcome does the source give for `CCN(CC)CC(=O)Nc1ccc(Cl)cc1C(=O)c1ccccc1` here?
A: The outcome was “inactive”.

Q: `COc1cccc(O)c1CN1CCCC(C(=O)c2sccc2C)C1` (stereo not drawn) was tested. Which inhibition did it give?
A: Its inhibition is 40% (active).

Q: With `CCC1=Nc2cc(C(=O)N3CCC4(CC3)OCCO4)ccc2Sc2ccc(Br)cc21` as the molecule, how does the outcome read?
A: Its outcome is “inactive”.

Q: For `COc1ccc2[nH]cc(CCN(C)C)c2c1`, which outcome is on record?
A: The outcome was “inactive”.

Q: `CC(=O)OC1(c2ccccc2)CCN(C2CCCCC2)CC1C` (stereo not drawn) was tested. Which outcome did it give?
A: Its outcome is “inactive”.

Q: For `CCOC(=O)C1(c2ccccc2)CCN(CC(=O)Nc2ccc(C)cc2)CC1`, which outcome is on record?
A: Its outcome is “inactive”.

Q: With `COc1ccc(O)c(CN2CCCC(C(=O)c3sccc3C)C2)c1` (stereo not drawn) as the molecule, how does the outcome read?
A: Its outcome is “inactive”.

Q: Which outcome does the source give for `Clc1ccc(OCC#CCN2CCCC2)cc1` here?
A: Its outcome is “inactive”.

Q: How did the outcome turn out when `O=C(c1cccc(C(F)(F)F)c1)C1CCCN(Cc2ccccc2O)C1` (stereo not drawn) was run?
A: Its outcome is “inactive”.

Q: `CCOC(=O)C1(CCc2ccccc2)CCN(Cc2ccco2)CC1` was tested. Which outcome did it give?
A: Its outcome is “inactive”.

Q: How did the outcome turn out when `Nc1ccccc1-[n+]1c(-c2ccccc2)cc(-c2ccccc2)cc1-c1ccccc1` was run?
A: Its outcome is “inactive”.

Q: How did the inhibition turn out when `CCc1nccc2c1[nH]c1ccccc12` was run?
A: The inhibition was 63% (active).

Q: For `CCOC(=O)C(O)(c1ccc(NC(=S)NC(=O)c2ccc(Cl)cc2Cl)c(C)c1)C(F)(F)F` (stereo not drawn), which outcome is on record?
A: Its outcome is “inactive”.

Q: How did the inhibition turn out when `COc1ccc(OC)c(N2Cc3ccccc3C2=N)c1` was run?
A: The inhibition was 56% (active).

Q: Which outcome does the source give for `CCOc1c(Cl)cc(CNC(C)C(O)c2ccccc2)cc1OC` (stereo not drawn) here?
A: The outcome was “inactive”.

Q: Which inhibition does the source give for `Cc1cccc(N2CCc3c2nc2ccccc2c3N)c1` here?
A: The inhibition was 51% (active).

Q: `COc1ccc(C)cc1NC1=NC(C)(C)CS1` was tested. Which inhibition did it give?
A: The inhibition was 42% (active).

Q: How did the inhibition turn out when `N=c1n(CCO)c2ccccc2n1Cc1ccccc1` was run?
A: The inhibition was 48% (active).

Q: `CCc1ccc(OCCCN=C(C)c2c(O)n(C)c(=O)n(C)c2=O)cc1` was tested. Which outcome did it give?
A: Its outcome is “inactive”.

Q: For `O=C(CN1CCCC1)Nc1ccc(Cl)cc1C(=O)c1ccccc1`, which outcome is on record?
A: The outcome was “inactive”.

Q: Which inhibition does the source give for `O=C(c1ccc(Cl)cc1)C1CCCN(C2CCSCC2)C1` (stereo not drawn) here?
A: Its inhibition is 64% (active).

Q: `Cc1ccc(C2CN(C)CC2C(=O)c2ccc(F)cc2)cc1` (stereo not drawn) was tested. Which inhibition did it give?
A: Its inhibition is 42% (active).

Q: How did the outcome turn out when `O=C(Cc1ccccc1)N1CCN(Cc2cccc(Br)c2)CC1` was run?
A: The outcome was “inactive”.

Q: `Cc1cccc(N=Cc2c(O)n(-c3ccccc3C)c(=O)[nH]c2=O)c1` was tested. Which outcome did it give?
A: Its outcome is “inactive”.

Q: Which inhibition does the source give for `CC(Cc1ccccc1Sc1ccccc1O)N(C)C` (stereo not drawn) here?
A: Its inhibition is 70% (active).

Q: `COc1ccc(OC)c(CN2CCCC(C(=O)c3sccc3C)C2)c1` (stereo not drawn) was tested. Which inhibition did it give?
A: The inhibition was 50% (active).

Q: How did the inhibition turn out when `CCCCc1ncc(CN2CCCC(C(=O)c3ccc(SC)cc3)C2)[nH]1` (stereo not drawn) was run?
A: The inhibition was 45% (active).
